Assay results as given in article PMC3736091 (Molecular cancer therapeutics, 2013).
pIC50: −log10 of the molar value. Values joined by “and” are separate entries in the source; they are usually repeats but may differ in a detail not shown here. Identical values can stand only once. Marks after values point to notes of the source that are not given here.

Legend:
[1] = Body weight; type: in vivo, mice; details: for Maximum body weight loss: SW620 xenograft studies
[2] = system: SW620 xenografts; assay: Anti-tumour efficacy, SW620 xenografts; type: in vivo, mice
[3] = target: ATM activity in HCT116 cells (Homo sapiens, UniProt Q13315); assay: Inhibition of IR-induced ATM activity, HCT116; type: cell-based; details: 1 μM
Sequence of ATM activity in HCT116 cells (Q13315 whole entry): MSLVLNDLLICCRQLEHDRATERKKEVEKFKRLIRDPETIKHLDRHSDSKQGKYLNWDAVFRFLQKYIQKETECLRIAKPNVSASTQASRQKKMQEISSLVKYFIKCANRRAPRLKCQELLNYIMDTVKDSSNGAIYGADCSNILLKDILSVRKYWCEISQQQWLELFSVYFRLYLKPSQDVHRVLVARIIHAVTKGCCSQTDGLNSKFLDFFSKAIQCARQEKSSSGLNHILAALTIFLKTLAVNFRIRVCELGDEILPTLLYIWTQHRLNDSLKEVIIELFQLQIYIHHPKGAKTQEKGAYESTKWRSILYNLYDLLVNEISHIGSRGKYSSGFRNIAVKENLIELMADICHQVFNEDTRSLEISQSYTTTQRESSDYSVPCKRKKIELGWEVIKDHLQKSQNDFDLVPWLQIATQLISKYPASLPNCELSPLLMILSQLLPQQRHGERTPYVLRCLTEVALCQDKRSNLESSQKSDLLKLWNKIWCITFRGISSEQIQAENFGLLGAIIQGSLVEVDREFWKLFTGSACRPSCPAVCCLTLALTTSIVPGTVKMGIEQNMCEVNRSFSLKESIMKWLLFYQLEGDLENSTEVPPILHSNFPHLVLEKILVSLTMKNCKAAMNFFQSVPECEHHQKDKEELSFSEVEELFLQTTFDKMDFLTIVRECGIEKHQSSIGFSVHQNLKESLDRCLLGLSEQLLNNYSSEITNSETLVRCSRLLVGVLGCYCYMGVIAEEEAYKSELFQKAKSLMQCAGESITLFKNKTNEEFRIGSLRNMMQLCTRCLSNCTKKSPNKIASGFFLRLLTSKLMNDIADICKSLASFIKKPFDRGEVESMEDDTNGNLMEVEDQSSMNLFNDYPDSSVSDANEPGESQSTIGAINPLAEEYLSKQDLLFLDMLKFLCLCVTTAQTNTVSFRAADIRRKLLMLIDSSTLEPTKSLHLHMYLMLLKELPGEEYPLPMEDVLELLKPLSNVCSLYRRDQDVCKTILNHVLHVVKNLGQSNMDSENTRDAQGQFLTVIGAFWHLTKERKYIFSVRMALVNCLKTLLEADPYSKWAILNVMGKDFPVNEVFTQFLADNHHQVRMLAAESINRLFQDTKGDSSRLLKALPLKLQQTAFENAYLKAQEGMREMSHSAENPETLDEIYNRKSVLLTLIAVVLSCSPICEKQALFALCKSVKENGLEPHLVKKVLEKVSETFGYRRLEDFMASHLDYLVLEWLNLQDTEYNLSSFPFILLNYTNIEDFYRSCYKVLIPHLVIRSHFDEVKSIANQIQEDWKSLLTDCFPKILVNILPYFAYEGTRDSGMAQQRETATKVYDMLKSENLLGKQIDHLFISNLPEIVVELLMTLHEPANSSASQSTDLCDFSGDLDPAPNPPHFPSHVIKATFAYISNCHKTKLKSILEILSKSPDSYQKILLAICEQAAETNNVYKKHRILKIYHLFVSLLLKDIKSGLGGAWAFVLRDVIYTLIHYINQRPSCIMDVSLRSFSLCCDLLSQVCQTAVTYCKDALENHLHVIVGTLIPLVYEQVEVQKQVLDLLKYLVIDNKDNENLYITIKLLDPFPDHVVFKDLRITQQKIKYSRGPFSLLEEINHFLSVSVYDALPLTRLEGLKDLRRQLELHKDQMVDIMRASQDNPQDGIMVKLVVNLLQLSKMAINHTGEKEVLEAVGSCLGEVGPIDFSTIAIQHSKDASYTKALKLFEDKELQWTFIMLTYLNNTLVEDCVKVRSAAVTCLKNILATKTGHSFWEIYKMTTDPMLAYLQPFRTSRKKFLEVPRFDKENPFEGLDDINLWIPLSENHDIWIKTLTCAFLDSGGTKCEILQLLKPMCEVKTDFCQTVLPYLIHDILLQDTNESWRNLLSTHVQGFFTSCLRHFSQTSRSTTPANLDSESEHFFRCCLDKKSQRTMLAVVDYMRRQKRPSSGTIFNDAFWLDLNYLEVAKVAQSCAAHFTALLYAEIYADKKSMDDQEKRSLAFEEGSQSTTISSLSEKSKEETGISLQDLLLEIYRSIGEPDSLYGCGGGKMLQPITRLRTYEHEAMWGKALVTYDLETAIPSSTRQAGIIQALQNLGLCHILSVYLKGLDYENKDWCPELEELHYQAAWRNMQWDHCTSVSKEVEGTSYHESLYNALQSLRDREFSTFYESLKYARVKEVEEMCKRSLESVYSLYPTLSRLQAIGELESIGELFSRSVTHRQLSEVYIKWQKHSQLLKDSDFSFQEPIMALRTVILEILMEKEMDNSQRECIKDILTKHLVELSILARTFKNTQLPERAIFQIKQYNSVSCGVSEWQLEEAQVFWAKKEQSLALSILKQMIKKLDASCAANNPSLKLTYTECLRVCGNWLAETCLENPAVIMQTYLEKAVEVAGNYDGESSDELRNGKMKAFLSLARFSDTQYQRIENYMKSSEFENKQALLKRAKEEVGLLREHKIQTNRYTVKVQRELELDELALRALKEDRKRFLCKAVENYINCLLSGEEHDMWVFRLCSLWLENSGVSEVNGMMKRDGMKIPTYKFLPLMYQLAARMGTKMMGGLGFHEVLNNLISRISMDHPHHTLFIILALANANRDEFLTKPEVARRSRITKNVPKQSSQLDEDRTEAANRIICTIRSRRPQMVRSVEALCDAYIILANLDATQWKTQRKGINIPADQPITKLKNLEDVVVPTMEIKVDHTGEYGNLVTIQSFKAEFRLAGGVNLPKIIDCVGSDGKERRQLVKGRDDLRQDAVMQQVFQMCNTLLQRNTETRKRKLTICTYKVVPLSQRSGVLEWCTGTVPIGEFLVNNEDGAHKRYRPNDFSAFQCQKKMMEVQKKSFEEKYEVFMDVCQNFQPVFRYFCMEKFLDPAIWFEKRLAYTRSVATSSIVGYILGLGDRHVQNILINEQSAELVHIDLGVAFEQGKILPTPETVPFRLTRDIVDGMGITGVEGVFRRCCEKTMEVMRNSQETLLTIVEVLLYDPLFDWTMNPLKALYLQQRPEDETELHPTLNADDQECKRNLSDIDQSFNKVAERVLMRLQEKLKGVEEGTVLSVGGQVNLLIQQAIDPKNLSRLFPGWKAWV

[4] = system: SW620 cells; assay: Clonogenic survival assay, SW620; type: cell-based, human; details: for Enhancement factor: 1 μM KU59403
Outline: (§1)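 Clonogenic assay in RPMI 1640 + 10% FBS, 37°C, 5% CO2, <30 passages; HCT116-N7 stably expresses HPV16 E6. Exponentially growing cells had 16 h exposure to cytotoxic (etoposide, doxorubicin or camptothecin; etoposide 1 μM for the bar data) ± test compound 1 μM in 0.5% DMSO, then were seeded for colonies. Survival was normalised to DMSO or inhibitor-alone control. Enhancement factor = survival cytotoxic alone ÷ survival combination, per experiment; 3 independent experiments.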

[5] = Plasma and tumour concentrations in SW620 tumour-bearing nude mice; type: in vivo
Outline: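 Female CD-1 nude mice carried SW620 s.c. flank xenografts (1×10^7 cells) of ~650 mm³. Test compound was given at 50 mg/kg i.p. in equimolar phosphoric acid/saline, pH 4. The comparator ATM inhibitor was given at 10 mg/kg i.p. in phosphoric acid, 5% DMSO, 10% encapsin, pH 4. Dosing volume was 10 ml/kg. Plasma and tumour were sampled at 1 and 4 h and analysed by HPLC; the tumour detection limit was 0.5 μM.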

[6] = system: HCT116 cells; assay: Clonogenic survival assay, HCT116; type: cell-based, human; details: HCT116, etoposide 1 μM + KU59403 1 μM (Figure 1D)
Outline: as §1

[7] = system: MDA-MB-231 cells; assay: Clonogenic survival assay, MDA-MB-231; type: cell-based, human; details: MDA-MB-231, etoposide 1 μM + KU59403 1 μM (Figure 1D)
Outline: as §1

[8] = target: ATM activity in SW620 cells (Homo sapiens, UniProt Q13315); assay: Inhibition of cellular ATM activity, SW620; type: cell-based; details: 1 μM
Sequence of ATM activity in SW620 cells (Q13315 whole entry): as above

[9] = Plasma and tissue concentrations in Balb/C mice; type: in vivo; details: 25 mg/kg i.v., female Balb/C mice, at 4 hr
Outline: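 Female Balb/C mice (non-tumour-bearing) received 25 mg/kg i.v. (10 ml/kg) in equimolar phosphoric acid/saline, pH 4. At time points to 4 h, mice were bled by terminal cardiac puncture. Plasma was stored at −20 °C; brain, liver, spleen and lung were snap frozen and homogenised in PBS (1:3 w/v). Samples underwent HPLC against a plasma standard curve (0.05-10 μg/ml); tissue was quantified by method of addition. n = 3 mice per time point.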

[10] = system: ATM activity in MDA-MB231 cells; assay: Inhibition of IR-induced ATM activity, MDA-MB231; type: cell-based, human; details: 1 μM
[11] = system: HCT116-N7 xenografts; assay: Anti-tumour efficacy, HCT116-N7 xenografts; type: in vivo, mice
[12] = target: T1, ATM (Homo sapiens, UniProt Q13315); assay: Enzyme inhibition, purified ATM; type: biochemical
T1 sequence (Q13315 whole entry): as above
Outline: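 Enzymes were isolated from HeLa cells: ATM plus DNA-PK, PI3K, ATR, PI4K and mTOR. Activity was measured across increasing test compound concentrations. IC50 was calculated from sigmoid plots of inhibitor concentration versus activity. Values are the mean of five independent experiments.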

[13] = system: HCT116-N7 cells; assay: Clonogenic survival assay, HCT116-N7; type: cell-based, human; details: HCT116-N7, etoposide 1 μM + KU59403 1 μM (Figure 1D)
Outline: as §1

[14] = system: human tumour cell lines; assay: Concentration needed for in vitro chemo- and radio-sensitisation; type: cell-based
[15] = system: LoVo cells; assay: Clonogenic survival assay, LoVo; type: cell-based, human; details: for Enhancement factor / % Survival Cytotoxic + KU59403: LoVo; for Enhancement factor: 1 μM KU59403
Outline: as §1

[16] = system: human tumour cell lines; details: cited from earlier work
[17] = target: T1, ATM; details: read-out: Enzyme IC50 ATM; purified enzyme; data previously reported; cited from earlier work
[18] = target: ATR (Homo sapiens, UniProt Q13535); details: read-out: Enzyme IC50 ATR; purified enzyme; data previously reported; cited from earlier work
[19] = KU59403 12.5 mg/kg 2× daily ×5 alone
[20] = KU59403 25 mg/kg daily ×5 alone
[21] = etopophos + KU59403 6 mg/kg 2× daily ×5
[22] = etopophos + KU59403 12.5 mg/kg 1× daily ×5 5 hr post
[23] = etopophos + KU59403 12.5 mg/kg 1× daily ×5 concurrent
[24] = etopophos + KU59403 12.5 mg/kg 2× daily ×5
[25] = etopophos + KU59403 25 mg/kg 2× daily ×5
[26] = irinotecan + KU59403 25 mg/kg daily ×5
[27] = etopophos 11.35 mg/kg i.p. daily ×5 + KU59403 25 mg/kg i.p. twice daily for 5 days
[28] = etopophos (equivalent to 10 mg/kg etoposide) daily ×5 alone

CN1CCN(CCC(=O)Nc2ccc3c(c2)Sc2cccc(-c4cc(=O)cc(N5CCOCC5)o4)c2S3)CC1 [KU59403]
Nadir % Starting Body weight [1, 19]: 100%
Nadir % Starting Body weight [1, 20]: 99.7%
Maximum body weight loss ([1]; combination of KU59403 and etopophos): 7%
Nadir % Starting Body weight [1, 21]: 96.9%
Nadir % Starting Body weight [1, 22]: 94.3%
Nadir % Starting Body weight [1, 23]: 96.5%
Nadir % Starting Body weight [1, 24]: 94.9%
Nadir % Starting Body weight [1, 25]: 93.3%
Maximum body weight loss ([1]; given as a single agent): < 2%
Nadir % Starting Body weight [1, 26]: 100%
Delay [2, 19]: 0.5 days
Time to RTV4 [2, 19]: 7 days
Delay [2, 20]: 5.5 days
Time to RTV4 [2, 20]: 12 days
Increase in etopophos-induced tumour growth delay ([2]; KU59403 25 mg/kg twice daily, SW620 xenografts): 3 fold
Delay [2, 21]: 5.5 days
Enhancement (%) [2, 21]: 38%
Time to RTV4 [2, 21]: 12 days
Delay [2, 22]: 3.5 days
Time to RTV4 [2, 22]: 10 days
Delay [2, 23]: 10 days
Enhancement (%) [2, 23]: 150%
Time to RTV4 [2, 23]: 16.5 days
Delay [2, 24]: 8.5 days
Enhancement (%) [2, 24]: 113 ^§ %
Time to RTV4 [2, 24]: 15 days
Delay [2, 25]: 11.5 days
Time to RTV4 [2, 25]: 18 days
Enhancement (%) ([2]; etopophos + KU59403 25 mg/kg 2× daily ×5, 25 mg/kg): 190 ^* %
Delay [2, 26]: 19.5 days
Time to RTV4 [2, 26]: 26 days
Enhancement (%) ([2]; irinotecan + KU59403 25 mg/kg daily ×5, 25 mg/kg): 144% and 144 ^* %
Inhibition of IR-induced ATM activity [3]: > 50%
% Survival Cytotoxic + KU59403 ([4]; SW620, camptothecin 10 nM + 1 μM KU59403, 16 hr): 0.71 ± 0.35 %
Enhancement factor ([4]; SW620, camptothecin 10 nM): 4 and 4.3 ± 2.8
% Survival Cytotoxic + KU59403 ([4]; SW620, doxorubicin 10 nM + 1 μM KU59403, 16 hr): 17 ± 0.2 %
Enhancement factor ([4]; SW620, doxorubicin 10 nM): 2.9 ± 0.6
% Survival Cytotoxic + KU59403 ([4]; SW620, doxorubicin 100 nM + 1 μM KU59403, 16 hr): 0.01 ± .001%
Enhancement factor ([4]; SW620, doxorubicin 100 nM): 1.8 ± 0.7
% Survival Cytotoxic + KU59403 ([4]; SW620, etoposide 100 nM + 1 μM KU59403, 16 hr): 35 ± 12 %
Enhancement factor ([4]; SW620, etoposide 100 nM): 2.9 ± 1.5
% Survival Cytotoxic + KU59403 ([4]; SW620, etoposide 1 μM + 1 μM KU59403, 16 hr): 0.41 ± 0.23 %
Enhancement of etoposide cytotoxicity ([4]; SW620, etoposide 1 μM + KU59403 1 μM (Figure 1D)): 11.9 ± 4.7 fold and 12 fold
Enhancement factor ([4]; SW620, etoposide 1 μM): 12 ± 7
% survival, inhibitor alone ([4]; SW620 cells, KU59403 1 μM alone, 16 hr): 91± 6%
Time plasma concentration maintained ([5]; 50 mg/kg i.p., SW620-bearing nude mice): at least 4 hours
Tumour concentration ([5]; 50 mg/kg i.p., SW620 xenograft, 4 hour time point): 1.9 µM
Plasma concentration ([5]; single dose 50 mg/kg i.p., SW620-bearing nude mice, 1 and 4 hours): 5 µM
Enhancement of etoposide cytotoxicity [6]: 2.3 ± 1.6 fold
Enhancement of etoposide cytotoxicity [7]: 3.8 ± 1.8 fold
Inhibition of ATM activity [8]: > 50%
Plasma concentration [9]: less than 0.1 μM
Inhibition of IR-induced ATM activity [10]: approximately 50%
Increase in etopophos-induced tumour growth delay ([11]; KU59403 25 mg/kg twice daily, HCT116-N7 xenografts): 3 fold
Enhancement of etopophos activity [11, 27]: 300%
Etopophos-induced tumour growth delay [11, 27]: 8.5 days
Specificity for ATM over other members of the PI3K (PIKK) family tested [12]: at least 1000 fold
Enhancement of etoposide cytotoxicity [13]: 3.8 ± 2.5 fold
Concentration at which an effective chemo-sensitiser [14]: 1 µM
% survival, inhibitor alone ([15]; LoVo cells, KU59403 1 μM alone, 16 hr): 88± 7%
Enhancement factor ([15]; camptothecin 10 nM): 7 and 6.9 ± 3.8
% Survival Cytotoxic + KU59403 ([15]; doxorubicin 10 nM + 1 μM KU59403, 16 hr): 16 ± 6.9 %
Enhancement factor ([15]; doxorubicin 10 nM): 3.2 ± 1
% Survival Cytotoxic + KU59403 ([15]; doxorubicin 100 nM + 1 μM KU59403, 16 hr): 0.35 ± 0.04 %
Enhancement factor ([15]; doxorubicin 100 nM): 6.1 ± 2.1
% Survival Cytotoxic + KU59403 ([15]; etoposide 100 nM + 1 μM KU59403, 16 hr): 18 ± 0.5 %
Enhancement factor ([15]; etoposide 100 nM): 3.3 ± 0.4
% Survival Cytotoxic + KU59403 ([15]; etoposide 1 μM + 1 μM KU59403, 16 hr): 1.1 ± 0.2 %
Enhancement factor ([15]; etoposide 1 μM): 3.8 ± 1.5

C[C@@H]1CN(CC(=O)Nc2ccc3c(c2)Cc2cccc(-c4cc(=O)cc(N5CCOCC5)o4)c2S3)C[C@H](C)O1 [KU-600019]
Concentration needed to induce in vitro chemo- and radio-sensitisation [16]: 3 µM

O=c1cc(N2CCOCC2)oc2c(-c3ccccc3)cccc12 [LY294002]
pIC50 [17]: < 4.00
pIC50 [18]: 4.00

COc1cc([C@@H]2c3cc4c(cc3[C@@H](O[C@@H]3O[C@@H]5CO[C@@H](C)O[C@H]5[C@H](O)[C@H]3O)[C@H]3COC(=O)[C@H]23)OCO4)cc(OC)c1OP(=O)(O)O [etopophos, Etoposide phosphate, reference compound]
Nadir % Starting Body weight [1, 28]: 98.6%
Maximum body weight loss ([1]; given as a single agent): < 2%
Delay [2, 28]: 4 days
Time to RTV4 [2, 28]: 10.5 days
Median time to RTV4 ([11]; etopophos 11.35 mg/kg i.p. daily for 5 days alone): 5.5 days
